The values below come from ChEMBL document CHEMBL2321800, “Design and synthesis of new bifunctional sigma-1 selective ligands with antioxidant activity” (J Med Chem, 2013).

The structures appear in SMILES notation. Calls of active or inactive are those of the source.

Experiment [1] in a line: Displacement of [3H]DTG from sigma2 receptor in guinea pig brain membrane after 120 mins by liquid scintillation counting analysis. Format: cell membranes, Cavia porcellus. An outline of the steps: (§1)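 Guinea pig brain membranes with 3 nM [3H]DTG (Kd 11 nM) plus 400 nM (+)-SKF10,047 to mask sigma1 sites. Nonspecific binding with 5 µM DTG. 50 mM Tris-HCl pH 8.0, 120 min at room temperature. Filtration, scintillation counting, Ki computed; three determinations. Ratio taken from sigma2 and sigma1 Ki values.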
In general terms: Displacement assays read how much labelled ligand stays bound in the presence of the test substance.

For experiment [2], the target named is Sigma non-opioid intracellular receptor 1 (Cavia porcellus, UniProt Q60492). In words: Displacement of [3H]-(+)-pentazocine from sigma1 receptor in guinea pig brain membrane after 150 mins by liquid scintillation counting analysis. In kind it is cell membranes.
The species named for experiment [3] is Cavia porcellus. In words: Selectivity ratio of Ki for guinea pig sigma2 receptor to Ki for guinea pig sigma1 receptor. The essentials: as §1
Experiment [4] is filed under the species Rattus norvegicus. Briefly: Antioxidant activity in rat brain mitochondria assessed as inhibition of Ca2+/phosphate induced mitochondrial swelling by spectrophotometry. In kind it is functional.
For experiment [5], the species on record is Rattus norvegicus. Briefly: Antioxidant activity in rat liver mitochondria assessed as inhibition of Ca2+/phosphate induced mitochondrial swelling at 50 uM by spectrophotometry. Format: functional. An outline of the steps:
(§2)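 Mitochondria from rat liver (50 µM Ca2+) or cerebral cortex (Ficoll-purified; 100 µM Ca2+) at 1 mg protein/ml, 20 °C, in 200 mM sucrose, 10 mM HEPES pH 7.4, 5 mM succinate, 1 mM phosphate, 1.25 µM rotenone. Swelling followed as fall in apparent absorbance at 540 nm. Five runs.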

For experiment [6], the species on record is Rattus norvegicus. Briefly: Antioxidant activity in rat liver mitochondria assessed as restoration of Ca2+/phosphate induced sulfhydryl group oxidation at 3 mM after 15 mins by mitochondrial thiol oxidation assay. In kind it is functional. The essentials: (§3)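 After 15 min under swelling conditions (1 mg/ml; Ca2+ 50 µM liver, 100 µM brain; succinate/rotenone, 1 mM phosphate, 20 °C), mitochondria were pelleted and solubilized in pH 8.3 EDTA/Tris/1% SDS with DTNB. Thiols read at 412 nm and given as percent reduced SH groups. Five independent experiments; ANOVA and Student's t-test.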

The species named for experiment [7] is Rattus norvegicus. In words: Antioxidant activity in rat brain mitochondria assessed as restoration of Ca2+/phosphate induced sulfhydryl group oxidation at 3 mM after 15 mins by mitochondrial thiol oxidation assay. In kind it is functional. An outline of the steps:
as §3

The species entered for experiment [8] is Rattus norvegicus. In words: Antioxidant activity in rat brain mitochondria assessed as inhibition of Ca2+/phosphate induced mitochondrial permeability transition at 25 to 50 uM by spectrophotometry. Format: functional. An outline of the steps: as §2
Experiment [9] has as its system Rattus norvegicus. In words: Antinociceptive activity in Sprague-Dawley rat assessed as basal tail flick latency at 1 mg/kg, sc by radiant heat tail flick test. Set-up: dose 1 mg/kg. Format: functional, organism-based. An outline of the steps:
(§4)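 Male Sprague-Dawley rats (180-200 g), habituated the day before; radiant heat (infrared) aimed at lower third of tail, 25±1 °C. Basal latency 3-4 s, mean of three readings at 5 min intervals; 10 s cut-off. Drugs sc; tail-flick latency read 30, 45, 60, 75 and 90 min after injection. n=8-10, mean ± SD, two-way ANOVA with Duncan post-hoc.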
(In general: Thermal pain tests record how soon the animal reacts.)

Experiment [10] is filed under the species Rattus norvegicus. Briefly: Antioxidant activity in rat liver mitochondria assessed as inhibition of Ca2+/phosphate induced mitochondrial swelling at 25 uM by spectrophotometry. Format: functional. The essentials:
as §2

Experiment [11] is filed under the species Rattus norvegicus. In words: Antioxidant activity in rat liver mitochondria assessed as restoration of Ca2+/phosphate induced sulfhydryl group oxidation at 25 to 50 uM after 15 mins by mitochondrial thiol oxidation assay. Format: functional. An outline of the steps: as §3
For experiment [12], the species on record is Rattus norvegicus. Briefly: Antioxidant activity in rat brain mitochondria assessed as restoration of Ca2+/phosphate induced sulfhydryl group oxidation at 50 uM after 15 mins by mitochondrial thiol oxidation assay. Format: functional. An outline of the steps:
as §3

Experiment [13] has as its system Rattus norvegicus. In words: Reduction of (-)-U50488H-induced basal tail flick latency in Sprague-Dawley rat at 1 mg/kg, sc after 30 to 90 mins by radiant heat tail flick test. In kind it is functional, organism-based. Set-up: dose 1 mg/kg. An outline of the steps: as §4

Chain of Sigma non-opioid intracellular receptor 1 (Q60492 whole entry): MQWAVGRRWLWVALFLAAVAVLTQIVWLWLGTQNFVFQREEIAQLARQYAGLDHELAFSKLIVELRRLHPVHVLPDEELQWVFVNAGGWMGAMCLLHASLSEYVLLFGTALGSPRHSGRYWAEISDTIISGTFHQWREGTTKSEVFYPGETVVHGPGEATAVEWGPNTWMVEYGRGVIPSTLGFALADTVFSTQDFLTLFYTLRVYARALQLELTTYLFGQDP

Consider `O=C(CCCCC1CCSS1)OC1CCN(CCc2ccccc2)CC1` (stereo not given), for which the inhibition constant (Ki) stood at 160 nM in [1] and 13.5 nM in experiment [2]. The Ratio Ki in experiment [3] is 11.8.
For `O=C(CCCCC1CCSS1)N1CCN(CCCc2ccccc2)CC1` (stereo not given), the inhibition constant (Ki) worked out at 91.6 nM in experiment [1] and 10 nM in [2]. Moreover, the Ratio Ki in experiment [3] stood at 9.16.
On to `O=C(CCCCC1CCSS1)N1CCN(C2CCCCC2)CC1` (stereo not given), for which the inhibition constant Ki in [1] turned out to be 11.2 nM; in experiment [2], 0.4 nM. For the same compound, the Ratio Ki in experiment [3] came out at 28.
The corresponding values for `O=C(CCCCC1CCSS1)OC1CCN(CC2CCCCC2)CC1` (stereo not given) are 14 nM, 1.14 nM and 12.3.
On to `OC[C@@H](O)[C@@H](S)CS`, for which the inhibition entry in [4] was “inactive”. The inhibition entry in [5] is “Active”. For the same compound, the outcome in [6] and in experiment [7] was Active.
As to `O=C(CCCCC1CCSS1)N1CCN(Cc2ccccc2)CC1` (stereo not given), the figures for the Ki in [1] and in [2] were 637 nM and 1.8 nM, respectively. Further, in experiment [3], the Ratio Ki stood at 354.
For `O=C(CCCCC1CCSS1)OC1CCN(CCCc2ccccc2)CC1` (stereo not given), in that order: 101 nM, 25.7 nM and 3.9.
The corresponding values for `CN1CCN(C(=O)CCCCC2CCSS2)CC1` (stereo not given) are 21000 nM, 115 nM and 183.
Take `O=C(CCCCC1CCSS1)OC1CCN(Cc2ccccc2)CC1` (stereo not given): the inhibition constant Ki amounted to 2300 nM in experiment [1] and 5.56 nM in experiment [2]. Also, the inhibition result in experiment [5], in [8] and in [10] was “Active” throughout. Moreover, the outcome in experiment [9] was inactive. The outcome in experiment [11], in experiment [12] and in experiment [13] was Active. Also, in experiment [3], the Ratio Ki came out at 414.
For `Nc1ncnc2c1ncn2[C@@H]1O[C@H](COP(=O)(O)OP(=O)(O)O)[C@@H](O)[C@H]1O`, the inhibition result in experiment [4] and in [5] was “Active” throughout.
For the compound `O=C(CCCCC1CCSS1)N1CCN(CCc2ccccc2)CC1` (stereo not given), the Ki in experiment [1] turned out to be 209 nM; in [2], 8.4 nM. For the same compound, the Ratio Ki in experiment [3] turned out to be 24.8.

A word on the Ki: it is a measure of affinity in units of concentration, obtained from inhibition or displacement. A high value points to a looser hold on the target.
